From ChEMBL document CHEMBL1144581, “alpha-Amino acid derivatives as proton pump inhibitors and potent anti-ulcer agents” (2007)
Activity calls are given as the source filed them. The rule behind the calls is not given here.

Experiments:
[1] = system: Rattus norvegicus; experiment: Antisecretory activity in rat pylorus ligation-induced ulcer model assessed as inhibition of total acidity of gastric juice at 20 mg/kg; format: functional, organism-based; set-up: dose 20 mg/kg
Outline: (§1)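 Sprague Dawley rats (130-150 g) fasted 24 h with water ad libitum; pylorus ligated through a midline incision under ether anesthesia. Dosing oral, 1 h before ligation. Gastric juice free and total acidity titrated against 0.01 N NaOH, with Topfer's reagent and phenolphthalein as indicators. Values expressed as ratio of percent inhibition, treated vs control group.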

[2] = species: Rattus norvegicus; experiment: Inhibition of gastric H+/K(+)-ATPase activity in Sprague-Dawley rat microsomal vesicles at 10 uM in presence of 1.0 mM of ATP; format: microsomes; details: Stomach, Microsome
Outline: (§2)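 Rat gastric microsomes were prepared by density gradient and differential centrifugation. The medium held 40 mM Tris-HCl pH 7.4, 2 mM MgCl2, 10 mM KCl (water for blank) and […] vesicular protein. Compound was preincubated 30 min at 37 °C. Tris-ATP at 0.3, 1.0 or 3 mM was then added for 20 min and stopped with chilled 10% TCA. Released Pi was read at 530 nm; % inhibition vs control.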

[3] = species: Rattus norvegicus; experiment: Inhibition of gastric H+/K(+)-ATPase activity in Sprague-Dawley rat microsomal vesicles at 3 uM in presence of 0.3 mM of ATP; format: microsomes; details: Stomach, Microsome; outline: as §2
[4] = species: Rattus norvegicus; experiment: Inhibition of gastric H+/K(+)-ATPase activity in Sprague-Dawley rat microsomal vesicles at 3 uM in presence of 1.0 mM of ATP; format: microsomes; details: Stomach, Microsome; outline: as §2
[5] = species: Rattus norvegicus; experiment: Inhibition of gastric H+/K(+)-ATPase activity in Sprague-Dawley rat microsomal vesicles at 10 umol; format: microsomes; details: Stomach, Microsome; outline: as §2
[6] = species: Rattus norvegicus; experiment: Inhibition of p-NPPase in Sprague-Dawley rat microsomal vesicles at 30 uM in presence of 5.0 mM of p-NPP; format: microsomes; details: Microsome
Outline: (§3)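 Rat gastric microsomes were assayed in 10 mM PIPES/Tris pH 7.0 with 5 mM KCl. Compound was preincubated 30 min at 37 °C. p-NPP at 1.0, 3.0 or 5.0 mM was added and incubated 20 min at 37 °C, then stopped with 0.5 N NaOH. p-Nitrophenol release was read at 410 nm; % inhibition vs control.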

[7] = species: Rattus norvegicus; experiment: Inhibition of p-NPPase in Sprague-Dawley rat microsomal vesicles at 300 uM in presence of 1.0 mM of p-NPP; format: microsomes; details: Microsome; outline: as §3
[8] = species: Rattus norvegicus; experiment: Antisecretory activity in rat pylorus ligation-induced ulcer model determined by ratio of total acidity inhibition in drug treated to untreated control; format: functional; outline: as §1
[9] = species: Rattus norvegicus; experiment: Inhibition of gastric H+/K(+)-ATPase activity in Sprague-Dawley rat microsomal vesicles at 30 uM in presence of 3.0 mM of ATP; format: microsomes; details: Stomach, Microsome; outline: as §2
[10] = system: Rattus norvegicus; experiment: Antisecretory activity in rat pylorus ligation-induced ulcer model assessed as inhibition of free acidity of gastric juice at 20 mg/kg; format: functional, organism-based; set-up: dose 20 mg/kg; outline: as §1
[11] = species: Rattus norvegicus; experiment: Inhibition of p-NPPase in Sprague-Dawley rat microsomal vesicles at 100 uM in presence of 1.0 mM of p-NPP; format: microsomes; details: Microsome; outline: as §3
[12] = species: Rattus norvegicus; experiment: Inhibition of gastric H+/K(+)-ATPase activity in Sprague-Dawley rat microsomal vesicles at 1000 uM in presence of 0.3 mM of ATP; format: microsomes; details: Stomach, Microsome; outline: as §2
[13] = species: Rattus norvegicus; experiment: Inhibition of gastric H+/K(+)-ATPase activity in Sprague-Dawley rat microsomal vesicles at 100 uM in presence of 0.3 mM of ATP; format: microsomes; details: Stomach, Microsome; outline: as §2
[14] = species: Rattus norvegicus; experiment: Inhibition of gastric H+/K(+)-ATPase activity in Sprague-Dawley rat microsomal vesicles at 3 uM in presence of 3.0 mM of ATP; format: microsomes; details: Stomach, Microsome; outline: as §2
[15] = species: Rattus norvegicus; experiment: Antisecretory activity in rat pylorus ligation-induced ulcer model determined by ratio of free acidity inhibition in drug treated to untreated control; format: functional; outline: as §1
[16] = species: Rattus norvegicus; experiment: Inhibition of p-NPPase in Sprague-Dawley rat microsomal vesicles at 10 uM in presence of 3.0 mM of p-NPP; format: microsomes; details: Microsome; outline: as §3
[17] = species: Rattus norvegicus; experiment: Inhibition of gastric H+/K(+)-ATPase activity in Sprague-Dawley rat microsomal vesicles at 1000 uM in presence of 1.0 mM of ATP; format: microsomes; details: Stomach, Microsome; outline: as §2
[18] = species: Rattus norvegicus; experiment: Inhibition of p-NPPase in Sprague-Dawley rat microsomal vesicles at 30 uM in presence of 1.0 mM of p-NPP; format: microsomes; details: Microsome; outline: as §3
[19] = species: Rattus norvegicus; experiment: Inhibition of gastric H+/K(+)-ATPase activity in Sprague-Dawley rat microsomal vesicles at 300 uM in presence of 1.0 mM of ATP; format: microsomes; details: Stomach, Microsome; outline: as §2
[20] = species: Rattus norvegicus; experiment: Inhibition of p-NPPase in Sprague-Dawley rat microsomal vesicles at 100 uM in presence of 5.0 mM of p-NPP; format: microsomes; details: Microsome; outline: as §3
[21] = species: Rattus norvegicus; experiment: Inhibition of p-NPPase in Sprague-Dawley rat microsomal vesicles at 10 uM in presence of 1.0 mM of p-NPP; format: microsomes; details: Microsome; outline: as §3
[22] = species: Rattus norvegicus; experiment: Inhibition of gastric H+/K(+)-ATPase activity in Sprague-Dawley rat microsomal vesicles at 100 uM in presence of 1.0 mM of ATP; format: microsomes; details: Stomach, Microsome; outline: as §2
[23] = species: Rattus norvegicus; experiment: Inhibition of p-NPPase in Sprague-Dawley rat microsomal vesicles at 30 uM in presence of 3.0 mM of p-NPP; format: microsomes; details: Microsome; outline: as §3
[24] = species: Rattus norvegicus; experiment: Inhibition of gastric H+/K(+)-ATPase activity in Sprague-Dawley rat microsomal vesicles at 10 uM in presence of 0.3 mM of ATP; format: microsomes; details: Stomach, Microsome; outline: as §2
[25] = species: Rattus norvegicus; experiment: Inhibition of gastric H+/K(+)-ATPase activity in Sprague-Dawley rat microsomal vesicles at 300 uM in presence of 0.3 mM of ATP; format: microsomes; details: Stomach, Microsome; outline: as §2
[26] = species: Rattus norvegicus; experiment: Inhibition of gastric H+/K(+)-ATPase activity in Sprague-Dawley rat microsomal vesicles at 30 uM in presence of 0.3 mM of ATP; format: microsomes; details: Stomach, Microsome; outline: as §2
[27] = species: Rattus norvegicus; experiment: Inhibition of gastric H+/K(+)-ATPase activity in Sprague-Dawley rat microsomal vesicles at 300 uM in presence of 3.0 mM of ATP; format: microsomes; details: Stomach, Microsome; outline: as §2
[28] = species: Rattus norvegicus; experiment: Inhibition of p-NPPase in Sprague-Dawley rat microsomal vesicles at 3 uM in presence of 3.0 mM of p-NPP; format: microsomes; details: Microsome; outline: as §3
[29] = species: Rattus norvegicus; experiment: Inhibition of p-NPPase in Sprague-Dawley rat microsomal vesicles at 100 uM in presence of 3.0 mM of p-NPP; format: microsomes; details: Microsome; outline: as §3
[30] = species: Rattus norvegicus; experiment: Inhibition of p-NPPase in Sprague-Dawley rat microsomal vesicles at 300 uM in presence of 3.0 mM of p-NPP; format: microsomes; details: Microsome; outline: as §3
[31] = species: Rattus norvegicus; experiment: Inhibition of gastric H+/K(+)-ATPase activity in Sprague-Dawley rat microsomal vesicles at 100 uM in presence of 3.0 mM of ATP; format: microsomes; details: Stomach, Microsome; outline: as §2
[32] = species: Rattus norvegicus; experiment: Inhibition of p-NPPase in Sprague-Dawley rat microsomal vesicles at 1000 uM in presence of 3.0 mM of p-NPP; format: microsomes; details: Microsome; outline: as §3
[33] = species: Rattus norvegicus; experiment: Inhibition of gastric H+/K(+)-ATPase activity in Sprague-Dawley rat microsomal vesicles at 30 uM in presence of 1.0 mM of ATP; format: microsomes; details: Stomach, Microsome; outline: as §2
[34] = species: Rattus norvegicus; experiment: Inhibition of p-NPPase in Sprague-Dawley rat microsomal vesicles at 10 uM in presence of 5.0 mM of p-NPP; format: microsomes; details: Microsome; outline: as §3
[35] = species: Rattus norvegicus; experiment: Inhibition of p-NPPase in Sprague-Dawley rat microsomal vesicles at 3 uM in presence of 1.0 mM of p-NPP; format: microsomes; details: Microsome; outline: as §3
[36] = species: Rattus norvegicus; experiment: Inhibition of gastric H+/K(+)-ATPase activity in Sprague-Dawley rat microsomal vesicles at 10 uM in presence of 3.0 mM of ATP; format: microsomes; details: Stomach, Microsome; outline: as §2
[37] = species: Rattus norvegicus; experiment: Inhibition of gastric H+/K(+)-ATPase activity in Sprague-Dawley rat microsomal vesicles at 1000 uM in presence of 3.0 mM of ATP; format: microsomes; details: Stomach, Microsome; outline: as §2
[38] = species: Rattus norvegicus; experiment: Inhibition of p-NPPase in Sprague-Dawley rat microsomal vesicles at 1000 uM in presence of 1.0 mM of p-NPP; format: microsomes; details: Microsome; outline: as §3
[39] = species: Rattus norvegicus; experiment: Inhibition of gastric proton pump activity of gastric H(+)/K(+) ATPase in Sprague-Dawley rat microsomal vesicles before washing at 10 uM; format: microsomes; details: Stomach, Microsome
[40] = species: Rattus norvegicus; experiment: Inhibition of gastric proton pump activity of gastric H(+)/K(+) ATPase in Sprague-Dawley rat microsomal vesicles after washing at 10 uM; format: microsomes; details: Stomach, Microsome
[41] = system: Rattus norvegicus; experiment: Antisecretory activity in rat pylorus ligation-induced ulcer model assessed as inhibition of free acidity of gastric juice at 10 mg/kg; format: functional, organism-based; set-up: dose 10 mg/kg; outline: as §1

SMILES | Activity [1] | inhibition [2] | inhibition [3] | inhibition [4] | inhibition [6] | inhibition [9] | inhibition [14] | inhibition [16] | inhibition [18] | inhibition [20] | inhibition [21] | inhibition [23] | inhibition [24] | inhibition [26] | inhibition [28] | inhibition [33] | inhibition [34] | inhibition [35] | inhibition [36] | also measured
O=C1N[C@H](C(=O)O)[C@H](/C=C/c2ccccc2)O1 (relative stereo) | Active | 28% | 20% | 12% | 13% | 34% | 25% | 16% | 33% | 16% | 16% | 8% | 23% | 27% | 26% | 12% | 5% | 13% | 30% | inhibition [5]: 59%; inhibition [7]: 56%; Activity [8]: 1.07; Activity [10]: Active; inhibition [11]: 42%; inhibition [12]: 67%; inhibition [13]: 32%; Activity [15]: 0.96; inhibition [17]: 55%; inhibition [19]: 51%; inhibition [22]: 16%; inhibition [25]: 51%; inhibition [27]: 46%; inhibition [29]: 18%; inhibition [30]: 35%; inhibition [31]: 28%; inhibition [32]: 38%; inhibition [37]: 50%; inhibition [38]: 85%
COc1ccc2[nH]c([S+]([O-])Cc3ncc(C)c(OC)c3C)nc2c1 (stereo not given) | Active | 51% | 38% | 38% | 79% | 76% | 34% | 52% | 77% | 96% | 54% | 78% | 56% | 75% | 28% | 71% | 48% | 28% | 53% | inhibition [39]: 60%; inhibition [40]: 90%; Activity [41]: Active
